# Experimental data: ChEMBL document CHEMBL4007417, “Target Elucidation by Cocrystal Structures of NADH-Ubiquinone Oxidoreductase of Plasmodium falciparum (PfNDH2) with Small Molecule To Eliminate Drug-Resistant Malaria” (J Med Chem, 2017)
# Active and inactive are the calls of the source. The calls are words filed in the database; no cut-off is given here.
# Assays:
# Plasmodium yoelii [1] = test: Antimalarial activity against Plasmodium yoelii YM infected in BALB/c mouse assessed as time duration for parasite cure at 30 mg/kg, sc administered BID for 4 days starting at 96 hrs post infection, 8 hrs apart by Giemsa-staining based microscopic analysis; type: functional
# How it was run: (§1)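 P. yoelii-infected mice, n=3 per group. Subcutaneous injection twice daily, 8 h apart, for 4 days starting at 96 h post infection. Growth inhibition read from blood smears at 24 h post treatment. Cure time taken as the minimum period to cure all mice in the group. DMSO controls included.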
# Plasmodium falciparum [2] = test: (§2) Antimalarial activity against quinine-resistant asexual blood stage Plasmodium falciparum 3D7 assessed as reduction in parasite recrudescence at 10 times EC50 for 72 hrs measured after 28 days post invasion by Giemsa staining-based light microscopic analysis; type: functional
# How it was run: (§3)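 Parasite cultures exposed for 72 h to 10× EC50 of inhibitor. Drug then removed and cultures maintained for 28 days post treatment. Recrudescence monitored by microscopy.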
# Plasmodium falciparum [3] = test: Antimalarial activity against chloroquine-resistant asexual blood stage Plasmodium falciparum GB4 after 72 hrs by SYBR green-based fluorometric analysis; type: functional; details: GB4, 72 h
# How it was run: (§4)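 Mid-ring-stage cultures (~6-10 h post-invasion) at 1% parasitemia and 2% hematocrit, in triplicate. Twofold serial dilutions from a top concentration of 100 nM. Incubated 72 h at 37 °C under 5% CO2/5% O2/90% N2. Lysis buffer containing 5×SYBR Green I added, 20 min in the dark, fluorescence read at ex 485/em 538 nm. EC50 derived.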
# Plasmodium yoelii [4] = test: Antimalarial activity against Plasmodium yoelii YM infected in BALB/c mouse assessed reduction in parasitemia at 30 mg/kg/day, sc for 4 days by Giemsa-staining based microscopic analysis; type: functional, organism-based
# How it was run: (§5)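 P. yoelii-infected mice, n=3 per group. Subcutaneous injection once daily for 4 days starting at 96 h post infection. Parasitemia followed on blood-smear microscopy, with inhibition measured at 24 h post treatment. Cure time taken as the minimum period to cure all mice; survival recorded at 40 days. DMSO controls included.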
# Plasmodium falciparum [5] = test: Antimalarial activity against sulfadoxine-pyrimethamine/mefloquine resistant asexual blood stage Plasmodium falciparum CP286 after 72 hrs by SYBR green-based fluorometric analysis; type: functional; details: CP286, 72 h; how it was run: as §4
# Plasmodium falciparum [6] = test: Antimalarial activity against multi drug-resistant asexual blood stage Plasmodium falciparum D10 after 72 hrs by SYBR green-based fluorometric analysis; type: functional; details: D10, 72 h; how it was run: as §4
# Plasmodium yoelii [7] = test: Antimalarial activity against Plasmodium yoelii YM infected in BALB/c mouse assessed as parasite growth inhibition at 10 mg/kg, sc administered BID for 4 days starting at 96 hrs post infection, 8 hrs apart by Giemsa-staining based microscopic analysis; type: functional; details: read-out: GI; how it was run: as §1
# Plasmodium falciparum [8] = test: Antimalarial activity against dihydroartemisinin-resistant asexual blood stage Plasmodium falciparum 803 assessed as reduction in parasite recrudescence at 10 times EC50 for 72 hrs measured after 28 days post invasion by Giemsa staining-based light microscopic analysis; type: functional; how it was run: as §3
# Plasmodium falciparum [9] = test: Antimalarial activity against chloroquine/quinine/sulfadoxine-pyrimethamine/amodiaquine-resistant asexual blood stage Plasmodium falciparum Dd2 after 72 hrs by SYBR green-based fluorometric analysis; type: functional; details: Dd2, 72 h; how it was run: as §4
# Plasmodium yoelii [10] = test: Antimalarial activity against Plasmodium yoelii YM infected in BALB/c mouse assessed as parasite growth inhibition at 90 mg/kg, sc administered BID for 4 days starting at 96 hrs post infection, 8 hrs apart by Giemsa-staining based microscopic analysis; type: functional; details: read-out: GI; how it was run: as §1
# Plasmodium yoelii [11] = test: Antimalarial activity against Plasmodium yoelii YM infected in BALB/c mouse assessed as mouse survival at 30 mg/kg, sc administered QD for 4 days starting at 96 hrs post infection by Giemsa-staining based microscopic analysis; type: functional
# How it was run: (§6)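 Mice inoculated with 1×106 P. yoelii parasites. Subcutaneous dosing for 4 days starting 96 h post infection, given once daily or twice daily 8 h apart. Parasitemia followed on Giemsa-stained blood smears. Survival recorded at 40 days post infection; groups of n=3. DMSO-only mice served as untreated controls.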
# Plasmodium falciparum [12] = test: Antimalarial activity against mid/late trophozoite stage of Plasmodium falciparum 3D7 assessed as reduction in parasitemia at 10 times EC50 administered at synchronized early ring stages and then removed from culture at 2 hrs intervals after 34 hrs paraiste invasion stage and measured till 40 hrs post invasion by SYBR green-based fluorometric analysis; type: functional; parameters: scale not given: the % may be the effect or the level left
# How it was run: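 Synchronized early-ring P. falciparum 3D7 treated with about 10×EC50 compound. Compound removed at 2 h intervals starting at t=34 h (trophozoite), then parasites returned to compound-free medium. Maturation through a single ~48 h asexual cycle followed.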
# HeLa = test: Cytotoxicity against human HeLa cells assessed as reduction in cell viability up to 2 uM after 48 hrs by MTT assay; type: cell-based
# How it was run: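 HeLa cell viability measured by MTT assay with compound at concentrations up to 2 µM.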
# Plasmodium yoelii [13] = test: Antimalarial activity against Plasmodium yoelii YM infected in BALB/c mouse assessed as mouse survival at 5 mg/kg, sc administered QD for 4 days starting at 2 hrs post infection by Giemsa-staining based microscopic analysis; type: functional
# How it was run: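 Mice inoculated with 1×106 P. yoelii parasites, then dosed subcutaneously once daily for 4 days starting 2 h post infection. Parasitemia followed by microscopy of blood smears. Survival scored at 40 days post infection in groups of n=3 mice. DMSO-only controls.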
# Plasmodium yoelii [14] = test: Antimalarial activity against Plasmodium yoelii YM infected in BALB/c mouse assessed as mouse survival at 90 mg/kg, sc administered BID for 4 days starting at 96 hrs post infection, 8 hrs apart by Giemsa-staining based microscopic analysis; type: functional; how it was run: as §6
# Plasmodium falciparum [15] = test: Antimalarial activity against multi drug-resistant asexual blood stage Plasmodium falciparum Fab9 after 72 hrs by SYBR green-based fluorometric analysis; type: functional; details: Fab9, 72 h; how it was run: as §4
# Plasmodium yoelii [16] = test: Antimalarial activity against Plasmodium yoelii YM infected in BALB/c mouse assessed as parasite growth inhibition at 5 mg/kg, sc administered QD for 4 days starting at 2 hrs post infection by Giemsa-staining based microscopic analysis; type: functional; details: read-out: GI
# How it was run: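 P. yoelii-infected mice, n=3 per group. Subcutaneous injection once daily for 4 days starting at 2 h post infection. Growth inhibition determined at 24 h post treatment by blood-smear microscopy. Cure time taken as the minimum period to cure all mice in the group.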
# Plasmodium falciparum [17] = test: Antimalarial activity against quinine-resistant asexual blood stage Plasmodium falciparum C2A after 72 hrs by SYBR green-based fluorometric analysis; type: functional; how it was run: as §4
# Plasmodium falciparum [18] = test: Antimalarial activity against Plasmodium falciparum 3D7 assessed as alteration of parasite morphology at 10 times EC50 dosed at ring stage […] by Giemsa staining-based light microscopic analysis; type: functional, organism-based
# Plasmodium yoelii [19] = test: Antimalarial activity against Plasmodium yoelii YM infected in BALB/c mouse assessed as mouse survival at 30 mg/kg, sc administered BID for 4 days starting at 96 hrs post infection, 8 hrs apart by Giemsa-staining based microscopic analysis; type: functional; how it was run: as §6
# Plasmodium falciparum [20] = test: as §2, with “chloroquine/quinine/sulfadoxine-pyrimethamine/amodiaquine-resistant” for “quinine-resistant”, “Dd2” for “3D7”; type: functional; how it was run: as §3
# Plasmodium falciparum [21] = test: Antimalarial activity against […] asexual blood stage Plasmodium falciparum 3D7 after 72 hrs by SYBR green-based fluorometric analysis; type: functional; details: 3D7, 72 h; how it was run: as §4
# Plasmodium falciparum [22] = test: Antimalarial activity against chloroquine/quinine/sulfadoxine-pyrimethamine/amodiaquine-resistant asexual blood stage Plasmodium falciparum PC26 after 72 hrs by SYBR green-based fluorometric analysis; type: functional; details: PC26, 72 h; how it was run: as §4
# Plasmodium falciparum [23] = test: Antimalarial activity against chloroquine/quinine-resistant asexual blood stage Plasmodium falciparum S35 after 72 hrs by SYBR green-based fluorometric analysis; type: functional; details: S35, 72 h; how it was run: as §4
# Plasmodium yoelii [24] = test: Antimalarial activity against Plasmodium yoelii YM infected in BALB/c mouse assessed as mouse survival at 10 mg/kg, sc administered BID for 4 days starting at 96 hrs post infection, 8 hrs apart by Giemsa-staining based microscopic analysis; type: functional; how it was run: as §6
# Plasmodium falciparum [25] = test: Antimalarial activity against dihydroartemisinin-resistant asexual blood stage Plasmodium falciparum 803 after 72 hrs by SYBR green-based fluorometric analysis; type: functional; details: Plasmodium falciparum, 803, 72 h; how it was run: as §4
# Plasmodium yoelii [26] = test: Antimalarial activity against Plasmodium yoelii YM infected in BALB/c mouse assessed as time duration for parasite cure at 90 mg/kg, sc administered BID for 4 days starting at 96 hrs post infection, 8 hrs apart by Giemsa-staining based microscopic analysis; type: functional; how it was run: as §1
# Plasmodium yoelii [27] = test: Antimalarial activity against Plasmodium yoelii YM infected in BALB/c mouse assessed as parasite growth inhibition at 30 mg/kg, sc administered QD for 4 days starting at 96 hrs post infection by Giemsa-staining based microscopic analysis; type: functional; details: read-out: GI; how it was run: as §5
# Plasmodium yoelii [28] = test: Antimalarial activity against Plasmodium yoelii YM infected in BALB/c mouse assessed as parasite cure level at 10 mg/kg, ip administered on days 1 post infection by Giemsa-stained microscopic analysis; type: functional, organism-based
# How it was run: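 Mice (groups of three) inoculated with 1×10^6 P. yoelii parasites. Single intraperitoneal dose of 10, 30 or 90 mg/kg given 24 h after inoculation. DMSO-only untreated group included. Outcome followed by blood-smear microscopy for cure, with survival scored at 40 days post infection.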
# Plasmodium yoelii [29] = test: Antimalarial activity against Plasmodium yoelii YM infected in BALB/c mouse assessed as parasite growth inhibition at 30 mg/kg, sc administered BID for 4 days starting at 96 hrs post infection, 8 hrs apart by Giemsa-staining based microscopic analysis; type: functional; details: read-out: GI; how it was run: as §1
# Plasmodium yoelii [30] = test: Antimalarial activity against Plasmodium yoelii YM infected in BALB/c mouse assessed as time duration for parasite cure at 30 mg/kg, sc administered QD for 4 days starting at 96 hrs post infection by Giemsa-staining based microscopic analysis; type: functional; how it was run: as §5
smiles,measurement,setting,value
Cc1c(-c2ccc(Cc3ccc(SC(F)(F)F)cc3)cc2)[nH]c2cccc(F)c2c1=O,Time,Plasmodium yoelii [1],15 days
same,Activity,Plasmodium falciparum [2],Active
same,EC50,Plasmodium falciparum [3],3.17 nM
same,Activity,Plasmodium yoelii [4],Active
same,EC50,Plasmodium falciparum [5],6.24 nM
same,EC50,Plasmodium falciparum [6],7.7 nM
same,inhibition in vivo at 10 mg/kg,Plasmodium yoelii [7],0%
same,Activity,Plasmodium falciparum [8],Active
same,EC50,Plasmodium falciparum [9],2.1 nM
same,inhibition in vivo at 90 mg/kg,Plasmodium yoelii [10],100%
same,survival at 30 mg/kg,Plasmodium yoelii [11],66.7%
same,Activity,Plasmodium falciparum [12],>=50%
same,Activity,HeLa,Non-Toxic
same,survival at 5 mg/kg,Plasmodium yoelii [13],0%
same,survival at 90 mg/kg,Plasmodium yoelii [14],100%
same,EC50,Plasmodium falciparum [15],5.46 nM
same,inhibition in vivo at 5 mg/kg,Plasmodium yoelii [16],0%
same,EC50,Plasmodium falciparum [17],5.26 nM
same,Activity,Plasmodium falciparum [18],Active
same,survival at 30 mg/kg,Plasmodium yoelii [19],100%
same,Activity,Plasmodium falciparum [20],Active
same,EC50,Plasmodium falciparum [21],5.69 nM
same,EC50,Plasmodium falciparum [22],4.42 nM
same,EC50,Plasmodium falciparum [23],4.82 nM
same,survival at 10 mg/kg,Plasmodium yoelii [24],0%
same,EC50,Plasmodium falciparum [25],4.66 nM
same,Time,Plasmodium yoelii [26],14 days
same,inhibition in vivo at 30 mg/kg,Plasmodium yoelii [27],77.4%
same,Activity,Plasmodium yoelii [28],inactive
same,inhibition in vivo at 30 mg/kg,Plasmodium yoelii [29],99.8%
same,Time,Plasmodium yoelii [30],18 days
